Data on three compounds can be found in ChEMBL document CHEMBL4680071, “Structure guided generation of thieno[3,2-d]pyrimidin-4-amine Mycobacterium tuberculosis bd oxidase inhibitors” (RSC Med Chem, 2021).

What is called IC50 is the midpoint of a concentration-inhibition curve.

Test [1] is described as follows: Inhibition of […] tuberculosis Erdman assessed as replicating ATP by measuring ATP depletion incubated for 15 hrs in presence of Q203 by BacTiter-Glo luminescence assay. More on the design: species or system Mycobacterium tuberculosis str. Erdman. In short, it runs like this: (§1)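 Cultures grown in Middlebrook 7H9 with 0.05% Tween 80, 0.5% glycerol, BSA fraction V, D-glucose and NaCl. Cells pelleted, resuspended in glycerol-free medium at about 10^7 CFU/mL, added to compound dilutions. Plates incubated 15 h at 37°C. BacTiter-Glo reagent added, luminescence read after 12 min to give ATP level. IC50 from curve fitting.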

Test [2] can be described thus: Inhibition of cytochrome-bd oxidase in Mycobacterium tuberculosis H37Rv assessed as replicating ATP by measuring ATP depletion incubated for 15 hrs in absence of Q203 by BacTiter-Glo luminescence assay. In short, it runs like this: as §1
Test [3] can be described thus: Inhibition of cytochrome-bd oxidase in Mycobacterium tuberculosis clinical isolate N0145 assessed as replicating ATP by measuring ATP depletion incubated for 15 hrs in absence of Q203 by BacTiter-Glo luminescence assay. In short, it runs like this: as §1

With `CCc1nc(NCCCc2ccccc2)c2cc(C)sc2n1`, the IC50 in test [1] worked out at 83 nM.
On to `CCCCNc1nc(CC)nc2sc(C)cc12`, for which the IC50 in test [1] was determined as 3200 nM.
Turning to `COc1nc2ccc(Br)cc2cc1[C@@H](c1ccccc1)[C@@](O)(CCN(C)C)c1cccc2ccccc12` [BEDAQUILINE], the figures for the half-inhibitory concentration (IC50) in test [2] and in test [3] were 40 µM and 10 µM, respectively.
